Reference: ChEMBL document CHEMBL1130213, “Synthesis and pharmacological characterization of aminocyclopentanetricarboxylic acids: new tools to discriminate between metabotropic glutamate receptor subtypes” (J Med Chem, 1997)

Experiments:
[1] = biological target: T1, Metabotropic glutamate receptor 2 (Homo sapiens, UniProt Q14416); assay: Agonist activity against Metabotropic glutamate receptor 2 expressed in HEK 293 cells was evaluated by measuring total inositol phosphate accumulation; assay type: functional, cell-based, HEK293
How it was run: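 HEK 293 cells in DMEM with 10% fetal calf serum, electroporated with receptor plasmid (mGluR1a 0.3 μg, or mGluR2 2 μg co-expressed with Gqi9). Cells labeled overnight with [3H]myo-inositol, then stimulated 30 min with agonist in 10 mM LiCl. IP produced expressed over membrane radioactivity. Basal taken with glutamate pyruvate transaminase (1 unit/mL) plus 2 mM pyruvate. EC50 from logistic fit; triplicates.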
Target sequence in this assay (Q14416 whole entry): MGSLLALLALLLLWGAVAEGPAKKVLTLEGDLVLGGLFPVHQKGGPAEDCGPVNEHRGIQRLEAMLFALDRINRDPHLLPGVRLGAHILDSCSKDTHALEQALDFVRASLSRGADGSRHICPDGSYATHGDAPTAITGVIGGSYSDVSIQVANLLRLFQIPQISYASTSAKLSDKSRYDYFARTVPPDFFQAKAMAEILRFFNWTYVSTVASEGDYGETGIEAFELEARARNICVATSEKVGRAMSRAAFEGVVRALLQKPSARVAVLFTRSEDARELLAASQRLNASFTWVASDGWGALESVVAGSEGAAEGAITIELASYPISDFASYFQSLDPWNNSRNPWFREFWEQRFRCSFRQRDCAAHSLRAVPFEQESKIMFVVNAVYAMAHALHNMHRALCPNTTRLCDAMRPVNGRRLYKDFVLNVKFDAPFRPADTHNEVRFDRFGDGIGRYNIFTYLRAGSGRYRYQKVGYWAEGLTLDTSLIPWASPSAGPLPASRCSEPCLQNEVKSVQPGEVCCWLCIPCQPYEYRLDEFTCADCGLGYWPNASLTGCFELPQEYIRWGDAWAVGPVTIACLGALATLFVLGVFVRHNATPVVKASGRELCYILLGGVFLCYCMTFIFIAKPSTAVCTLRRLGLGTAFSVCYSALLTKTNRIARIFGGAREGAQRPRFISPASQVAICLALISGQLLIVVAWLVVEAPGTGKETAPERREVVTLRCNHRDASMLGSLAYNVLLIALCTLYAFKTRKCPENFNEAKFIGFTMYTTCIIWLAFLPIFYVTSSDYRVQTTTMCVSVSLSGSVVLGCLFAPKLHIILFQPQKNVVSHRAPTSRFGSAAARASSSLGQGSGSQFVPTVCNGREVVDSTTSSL

[2] = biological target: T1, Metabotropic glutamate receptor 2; assay: Agonist activity against Metabotropic glutamate receptor 2 expressed in HEK 293 cells was evaluated by measuring total inositol phosphate accumulation; No effect at 1 mM; assay type: functional, cell-based; conditions: hek293
Target sequence in this assay (Q14416 whole entry): as above

[3] = biological target: Metabotropic glutamate receptor 1 (Homo sapiens, UniProt Q13255); assay: Agonist activity against Metabotropic glutamate receptor 1 expressed in HEK 293 cells was evaluated by measuring total inositol phosphate accumulation; No effect at 1 mM; assay type: functional, cell-based; conditions: hek293
Sequence of Metabotropic glutamate receptor 1 (Q13255 whole entry): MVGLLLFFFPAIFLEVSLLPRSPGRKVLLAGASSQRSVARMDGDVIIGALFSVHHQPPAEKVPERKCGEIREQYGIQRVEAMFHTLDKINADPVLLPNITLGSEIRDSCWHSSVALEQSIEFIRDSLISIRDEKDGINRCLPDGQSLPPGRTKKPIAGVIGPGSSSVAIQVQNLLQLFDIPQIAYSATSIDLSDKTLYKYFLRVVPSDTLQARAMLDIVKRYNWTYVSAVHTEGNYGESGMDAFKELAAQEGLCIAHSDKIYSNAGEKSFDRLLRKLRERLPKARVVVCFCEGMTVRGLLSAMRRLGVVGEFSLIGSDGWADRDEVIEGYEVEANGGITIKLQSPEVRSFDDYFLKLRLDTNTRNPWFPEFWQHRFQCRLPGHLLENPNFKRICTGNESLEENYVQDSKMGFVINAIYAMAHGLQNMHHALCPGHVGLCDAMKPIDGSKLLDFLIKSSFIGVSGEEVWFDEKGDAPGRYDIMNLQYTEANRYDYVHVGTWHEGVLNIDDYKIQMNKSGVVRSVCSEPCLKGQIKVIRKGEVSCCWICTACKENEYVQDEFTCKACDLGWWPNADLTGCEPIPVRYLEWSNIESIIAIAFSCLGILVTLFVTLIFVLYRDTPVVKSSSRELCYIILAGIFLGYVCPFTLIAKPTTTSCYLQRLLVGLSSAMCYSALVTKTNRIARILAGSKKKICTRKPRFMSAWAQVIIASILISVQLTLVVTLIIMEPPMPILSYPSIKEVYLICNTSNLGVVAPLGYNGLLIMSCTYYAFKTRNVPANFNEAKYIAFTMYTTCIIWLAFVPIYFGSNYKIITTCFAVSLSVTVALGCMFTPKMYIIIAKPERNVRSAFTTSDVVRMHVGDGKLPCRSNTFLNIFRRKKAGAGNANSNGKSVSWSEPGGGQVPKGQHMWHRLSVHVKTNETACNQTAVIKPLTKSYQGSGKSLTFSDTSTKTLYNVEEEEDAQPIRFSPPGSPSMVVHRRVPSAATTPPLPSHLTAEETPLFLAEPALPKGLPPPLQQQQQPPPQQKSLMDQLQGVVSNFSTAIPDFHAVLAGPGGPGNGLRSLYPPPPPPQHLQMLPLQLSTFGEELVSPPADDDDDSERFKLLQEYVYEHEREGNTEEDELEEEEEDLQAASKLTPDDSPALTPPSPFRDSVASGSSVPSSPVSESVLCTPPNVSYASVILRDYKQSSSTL

[4] = biological target: T2, Metabotropic glutamate receptor 4 (Homo sapiens, UniProt Q14833); assay: Agonist activity against Metabotropic glutamate receptor 4 expressed in HEK 293 cells was evaluated by measuring total inositol phosphate accumulation; assay type: functional, cell-based, HEK293
T2 sequence (Q14833 whole entry): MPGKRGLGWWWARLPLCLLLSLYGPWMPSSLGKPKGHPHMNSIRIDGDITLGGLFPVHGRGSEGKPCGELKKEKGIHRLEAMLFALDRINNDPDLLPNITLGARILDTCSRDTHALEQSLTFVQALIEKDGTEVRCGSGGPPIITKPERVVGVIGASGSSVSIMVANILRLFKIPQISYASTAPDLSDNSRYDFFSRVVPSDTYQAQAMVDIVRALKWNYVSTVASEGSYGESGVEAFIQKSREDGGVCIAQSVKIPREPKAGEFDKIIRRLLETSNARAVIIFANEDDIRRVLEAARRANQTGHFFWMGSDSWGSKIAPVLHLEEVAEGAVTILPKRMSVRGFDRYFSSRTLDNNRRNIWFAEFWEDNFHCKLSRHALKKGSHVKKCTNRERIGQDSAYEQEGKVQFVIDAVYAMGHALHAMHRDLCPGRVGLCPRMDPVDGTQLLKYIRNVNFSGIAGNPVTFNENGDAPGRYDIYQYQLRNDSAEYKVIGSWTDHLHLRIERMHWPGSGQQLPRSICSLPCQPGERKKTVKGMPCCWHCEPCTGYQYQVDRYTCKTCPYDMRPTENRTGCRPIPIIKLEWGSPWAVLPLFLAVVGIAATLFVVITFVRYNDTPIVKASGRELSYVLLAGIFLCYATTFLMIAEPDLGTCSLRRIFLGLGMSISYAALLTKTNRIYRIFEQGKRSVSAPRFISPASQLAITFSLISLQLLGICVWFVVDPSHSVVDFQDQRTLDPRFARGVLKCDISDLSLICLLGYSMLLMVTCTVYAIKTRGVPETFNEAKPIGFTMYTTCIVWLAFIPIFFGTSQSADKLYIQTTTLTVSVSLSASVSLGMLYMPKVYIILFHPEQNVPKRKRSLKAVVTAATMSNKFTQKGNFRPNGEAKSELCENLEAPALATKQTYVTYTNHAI

[5] = biological target: T1, Metabotropic glutamate receptor 2; assay: Antagonist activity against Metabotropic glutamate receptor 2 expressed in HEK 293 cells was evaluated by measuring total inositol phosphate accumulation; No effect at 1 mM; assay type: functional, cell-based; conditions: HEK293
Target sequence in this assay (Q14416 19-872 limits assumed): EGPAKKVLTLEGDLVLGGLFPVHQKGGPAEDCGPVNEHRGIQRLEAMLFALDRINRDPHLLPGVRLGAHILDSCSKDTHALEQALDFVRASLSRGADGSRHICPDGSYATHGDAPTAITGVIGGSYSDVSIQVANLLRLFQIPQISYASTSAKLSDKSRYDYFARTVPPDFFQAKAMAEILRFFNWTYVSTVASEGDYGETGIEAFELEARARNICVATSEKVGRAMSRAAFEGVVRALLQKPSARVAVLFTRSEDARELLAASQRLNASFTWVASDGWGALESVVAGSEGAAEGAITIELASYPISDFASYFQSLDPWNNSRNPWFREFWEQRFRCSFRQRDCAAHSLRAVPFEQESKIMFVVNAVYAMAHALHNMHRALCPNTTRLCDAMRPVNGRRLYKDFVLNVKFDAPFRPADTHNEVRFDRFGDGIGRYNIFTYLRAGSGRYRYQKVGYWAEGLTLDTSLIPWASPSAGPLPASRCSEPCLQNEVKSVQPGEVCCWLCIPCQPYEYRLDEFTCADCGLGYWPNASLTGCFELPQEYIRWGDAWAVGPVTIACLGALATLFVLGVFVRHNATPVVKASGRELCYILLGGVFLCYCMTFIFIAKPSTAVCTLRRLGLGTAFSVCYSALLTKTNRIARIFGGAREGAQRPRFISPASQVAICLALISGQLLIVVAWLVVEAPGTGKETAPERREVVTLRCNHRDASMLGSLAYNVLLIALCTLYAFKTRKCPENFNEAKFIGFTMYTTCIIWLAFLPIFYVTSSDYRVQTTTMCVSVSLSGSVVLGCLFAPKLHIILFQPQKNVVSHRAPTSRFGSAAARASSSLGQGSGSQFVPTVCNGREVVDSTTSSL

[6] = biological target: T2, Metabotropic glutamate receptor 4; assay: Agonist activity against Metabotropic glutamate receptor 4 expressed in HEK 293 cells was evaluated by measuring total inositol phosphate accumulation; No effect at 1 mM; assay type: functional, cell-based; conditions: hek293

Row | Structure (SMILES) | EC50 [2] | EC50 [3] | EC50 [4] | Kb [5] | EC50 [6] | EC50 [1]
1 | N[C@]1(C(=O)O)CC[C@H](C(=O)O)C1 |  |  |  |  |  | 110 µM
2 | N[C@@]1(C(=O)O)CC[C@@H](C(=O)O)C1 |  |  |  |  |  | 18 µM
3 | N[C@]1(C(=O)O)C[C@H](C(=O)O)[C@H](C(=O)O)C1 | No effect | No effect |  |  | No effect | 
4 | N[C@@]1(C(=O)O)CC[C@H](C(=O)O)C1 |  |  |  |  |  | 13 µM
5 | N[C@]1(C(=O)O)CC[C@@H](C(=O)O)C1 |  |  |  |  | No effect | > 1000 µM

Now from value to compound, other results behind:

Row | EC50 [2] | EC50 [3] | EC50 [4] | Kb [5] | EC50 [6] | Structure (SMILES) | EC50 [1]
6 | No effect | No effect | 40 µM |  |  | NC1(C(=O)O)CC(C(=O)O)C(C(=O)O)C1 (racemic) | 
7 | No effect | No effect | 8.8 µM |  |  | NC1(C(=O)O)C[C@H](C(=O)O)[C@@H](C(=O)O)C1 | 
8 | No effect | No effect | 7.2 µM | No effect |  | N[C@@]1(C(=O)O)C[C@H](C(=O)O)[C@H](C(=O)O)C1 | 
9 | No effect | No effect |  |  | No effect | NC1(C(=O)O)C[C@@H](C(=O)O)[C@H](C(=O)O)C1 | 
